WT yeast gro inh – growth inhibition of WT yeast, mitochondrial fusion screen; hit rate 2.1% among 190,000; mitochondrial fusion phenotypic screen, WT strain; inhibition, % at 10 µM; in the data active = inhibition above about 58%; tested in S. cerevisiae
BB579 growth dn – reduces growth of yeast BB579 in restrictive medium. S. cerevisiae BB579 growth, OD615, 48 h. inhibition, % at 10 µM. hit rate 0.51% among 140,000. AID 804;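 active = inhibition above a set limit, 3 SD over the mean compound inhibition, cut at about 44% in these data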
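Material: Saccharomyces cerevisiae DeaD strain BB579, replicative lifespan model yeast; buffer or medium: CSMM-D restrictive synthetic medium containing dextrose (glucose); compound: 10 µM single dose, DMSO 0.25%; timing: 48 h compound exposure at 30 °C after 4 h preincubation; signal: turbidity as optical density at 615 nm; benchmarks: positive control amphotericin B 10 µg/mL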
RAM network inh – blocks the yeast RAM network | inhibition, % at 50 µM | AID 868 | hit rate 1.8% among 190,000 | S. cerevisiae dse1pr::URA3 reporter, 5-FOA growth OD615, 2 d; analog-sensitive cbk1-as2 kinase mutant strain;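 active = inhibition above a set limit, 3 SD over mean compound inhibition, cut at about 8.4% in these data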;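 also: 0% = DMSO-only wells with no growth and 100% = 10 µM 1-NA-PP1 full growth; inhibition rescues growth on 5-FOA so higher OD means more RAM inhibition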
KCC2 mod – modulates chloride dependent transport by human KCC2. Q9H2X9. KCC2 cells, thallium flux FluoZin-2 fluorescence. B-score of Tl+ flux slope (higher = more flux/activation; lower = inhibition) at 10 µM. hit rate 2.2% among 190,000. AID 1456;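 active = thallium flux slope and its plate-corrected score both differing from the plate sample mean at a set confidence after two filtering rounds, in either direction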;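 also: slope of fluorescence scaled to starting intensity during 10 to 20 s after thallium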
Target sequence (Q9H2X9 whole entry, looked up): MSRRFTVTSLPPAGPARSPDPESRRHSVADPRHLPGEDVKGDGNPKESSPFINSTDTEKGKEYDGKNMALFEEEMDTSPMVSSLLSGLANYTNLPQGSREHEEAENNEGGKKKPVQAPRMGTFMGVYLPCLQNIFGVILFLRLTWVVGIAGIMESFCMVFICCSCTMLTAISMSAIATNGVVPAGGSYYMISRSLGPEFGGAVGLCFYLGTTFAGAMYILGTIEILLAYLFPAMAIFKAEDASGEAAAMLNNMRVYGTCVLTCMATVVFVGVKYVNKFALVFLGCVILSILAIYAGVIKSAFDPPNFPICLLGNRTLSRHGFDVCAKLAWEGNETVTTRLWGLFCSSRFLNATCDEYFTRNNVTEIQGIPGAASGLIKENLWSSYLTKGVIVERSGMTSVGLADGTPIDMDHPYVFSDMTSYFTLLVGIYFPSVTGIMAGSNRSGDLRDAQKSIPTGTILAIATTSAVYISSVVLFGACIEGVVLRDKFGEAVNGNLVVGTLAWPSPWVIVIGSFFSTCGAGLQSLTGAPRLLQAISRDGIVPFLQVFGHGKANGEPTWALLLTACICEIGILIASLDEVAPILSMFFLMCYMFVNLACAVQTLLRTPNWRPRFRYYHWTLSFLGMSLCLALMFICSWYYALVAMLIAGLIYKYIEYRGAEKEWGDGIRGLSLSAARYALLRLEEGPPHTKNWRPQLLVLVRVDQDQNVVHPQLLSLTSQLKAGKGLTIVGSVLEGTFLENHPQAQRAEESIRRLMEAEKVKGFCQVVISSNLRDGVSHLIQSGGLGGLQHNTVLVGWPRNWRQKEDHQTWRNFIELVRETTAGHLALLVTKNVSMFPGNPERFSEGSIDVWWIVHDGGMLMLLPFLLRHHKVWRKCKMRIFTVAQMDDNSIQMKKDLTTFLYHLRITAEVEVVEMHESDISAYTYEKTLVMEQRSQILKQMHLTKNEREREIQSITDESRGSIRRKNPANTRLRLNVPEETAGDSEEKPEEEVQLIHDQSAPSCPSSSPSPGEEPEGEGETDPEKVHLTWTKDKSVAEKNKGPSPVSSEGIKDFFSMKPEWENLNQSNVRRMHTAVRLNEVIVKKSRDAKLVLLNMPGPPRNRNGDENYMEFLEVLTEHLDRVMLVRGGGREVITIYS
Yeast lifespan up – extends the lifespan of yeast; inhibition of the nicotinamide effect, % at 10 µM; AID 775; hit rate 0.68% among 130,000; S. cerevisiae growth with nicotinamide, OD615; deaD strain in restrictive glucose medium;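 active = inhibition above a set limit, placed 3 SD over the median of all compounds, cut at about 26% in these data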;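 also: 0% = nicotinamide-treated wells and 100% = cells grown without nicotinamide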
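Assay system: engineered S. cerevisiae DeaD replicative-lifespan strain, galactose-grown log-phase cells; Buffer or medium: CSMM-D glucose medium, restrictive; Probe or stimulus: nicotinamide 1.5 mM; Compound: single dose 10 µM compound, 0.25% DMSO; Schedule: 4 h preincubation then 48 h treatment at 30 °C; Technique: OD615 measurement.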
* hit, by the source's call; i = inactive; / = not tested or not shown. Only some compounds are listed: those with a hit (about 5.5% of all), similar ones and a draw of the others.

SMILES	WT yeast gro inh	BB579 growth dn	RAM network inh	KCC2 mod	Yeast lifespan up
CCOc1cccc(-c2nn(-c3ccccc3)cc2/C=C(/C#N)C(=O)NCCCn2ccnc2)c1	60*	-60	6	i	-4
COc1ccc(NC(=O)/C(=C\c2ccc3c(c2)OCO3)NC(C)=O)cc1	-3	12	-1	-0.77	-6
Cc1c(C)c2cc(Cl)c(O)c(CN3CCCC(C)C3)c2oc1=O (configuration not stated)	66*	-61	-1	-0.58	2
N#Cc1c(-c2cccs2)nc(SCc2ccc(Cl)cc2)[nH]c1=O	-8	/	6	-3.5*	/
CCOc1ccc(S(=O)(=O)NCCC(=O)OCC(=O)Nc2cc(C)on2)cc1	/	/	/	-0.25	/
CCOC(=O)c1ccc(N=c2sc(C(=O)OC)cc(=O)n2-c2ccc(C(=O)OCC)cc2)cc1	14	-34	6	0.013	4
Cc1cc(C)cc(C(=O)/C=C2\NC(=O)CS2)c1	-9	-29	1	6.4*	27
Cc1cc(N2CCCCC2)nc(-c2ccc(Br)cc2)n1	66*	/	0	0.34	/
Brc1ccc(-c2ccc(/C=N/Nc3nc(N4CCOCC4)nc(N4CCOCC4)n3)o2)cc1	12	/	1	-0.21	/
Cc1cc2nnn(-c3nnc(-c4ccccc4)c4ccccc34)c2cc1C	21	-20	3	-1.5	-15
Cc1cc(C)cc(NC(=O)CSc2nnc(-c3ccccc3Br)o2)c1	3	-31	11*	/	-1
Cc1ccc(Oc2nc(CN3CCOCC3)nc3sc4c(c23)CCC(C)C4)cc1 (configuration not stated)	63*	6	-1	-0.36	14
COc1cccc(/C=N/n2c(C)nc3ccccc32)c1OC	62*	-27	3	-0.034	-17
Cn1cc(CNC(=O)c2cc(-c3ccccc3)nc3ccc(Br)cc23)cn1	8	-51	3	0.79	-4
COc1ccc(Oc2nc(-c3cccnc3)nc3ccccc23)cc1	/	/	/	-0.058	/
O=C(c1ccccc1F)N1CCN(c2cccc(C(F)(F)F)c2)CC1	20	-25	0	-1.3	-7
O=C(COc1ccccc1)NNC(=S)NC(=O)c1ccc(Cl)cc1Cl	56	88*	0	22*	/
O=C(COc1ccc(C(=S)N2CCOCC2)cc1)N1CCCC1	0	-2	0	5.6	-19
CC(C)(C)c1ccc(S(=O)(=O)NCCc2ccncc2)cc1	/	-5	0	/	-9
Cc1ccc(CSc2nnc3c(n2)OC2(Nc4ccccc4-3)C(=O)Nc3ccc(F)cc32)cc1 (configuration not stated)	70*	-19	1	-2.2	-13
Cc1ccc(C(=O)c2c(NC(=O)c3ccccc3C)sc(C)c2C)cc1	-13	-47	10*	/	-25
O=C(NCc1csc(-c2ccccc2)n1)c1ccco1	-5	-13	2	-1.4	-9
CNS(=O)(=O)c1ccc2nc(NC(=O)/C=C/c3ccco3)sc2c1	-18	/	6	0.55	/
C/C(N)=C(/C#N)C(=O)CSc1nc(C2CCCCC2)n(-c2ccccc2)n1	0	13	0	0.31	59*
COCCN(C(=S)Nc1c(C)cccc1C)C(C)c1ccco1 (configuration not stated)	/	/	/	-0.093	/
SMILES	WT yeast gro inh	BB579 growth dn	RAM network inh	KCC2 mod	Yeast lifespan up
CCCCCCCCNC(=O)/C(C#N)=C/c1ccc2c(c1)OCCO2	-16	-24	9.4*	-1.1	5
CC1(C)CC2c3cccc(C(=O)O)c3C(=O)N2c2c1ccc1ccccc21 (configuration not stated)	-1	-21	3	-1.8	48*
CCNC(=O)NC(=O)COC(=O)CCCSc1nc2ccccc2[nH]1	-1	-19	2	0.26	-3
O=C(COc1ccccc1Cl)NC(=O)NC1CCCC1	7	-10	-1	/	-9
C[C@H](NC(=O)C1(c2ccccc2)CCN(C(=O)[C@H]2CSCN2C(=O)OC(C)(C)C)CC1)C(=O)O	9	-24	3	0.00092	-16
COC(=O)CNC(=O)CSc1nnc(C)c(=O)[nH]1	-10	-46	1	0.5	2
CCC1(C)N=C(N)Nc2nc3cc(C)c(C)cc3n21 (configuration not stated)	/	/	/	-0.35	/
O=C(COc1ccc(Cl)cc1Cl)Nc1ccccn1	66*	-1	2	-0.19	-8
O=C(NCc1ccccc1)c1cc[n+](Cc2ccccc2)cc1	-13	/	1	0.68	/
N#Cc1c(NC(=O)CCN2C(=O)c3ccccc3C2=O)oc(-c2ccccc2)c1-c1ccccc1	1	-20	9.5*	/	0
O=C(CN(c1cccc([N+](=O)[O-])c1)S(=O)(=O)c1ccccc1)NCc1ccccc1	-6	-25	4	-0.77	3
C/C(=N\NC(N)=S)C1(C)CC2(CC(C)(C)OC2=O)C(=O)O1 (configuration not stated)	/	/	/	0.21	/
O=C(NCCCO)C(=O)NCc1ccncc1	0	/	3	0.089	/
COc1ccc(C/C(C)=N/NC(=S)Nc2ccccc2)cc1	13	-32	4	32*	-2
Cc1onc(-c2ccccc2Cl)c1C(=O)Nc1nnc(-c2ccc(Cl)cc2Cl)s1	63*	-2	5	/	-5
CC(=O)N1N=C(c2ccc(C)cc2)OC1c1ccc(Br)cc1 (configuration not stated)	63*	/	3	0.61	/
COc1cc(C2NCC(c3ccc(Cl)cc3Cl)c3c2[nH]c2ccccc32)cc(OC)c1OC (configuration not stated)	82*	-52	0	0.15	6
Cn1c(C(=O)N2CCCC(C(=O)c3ccc(C(F)(F)F)cc3)C2)cc(=O)n(C)c1=O (configuration not stated)	11	/	3	-0.4	/
Cc1ccc[n+](CC(=O)Nc2cc(C(F)(F)F)ccc2Cl)c1	16	-24	2	0.056	-7
CC(C)(C)NC(=S)Nc1ccc(Br)cc1	20	-41	1	-0.9	-17
CCc1nc(SCc2ccc(F)cc2)[nH]c(=O)c1C#N	-11	-47	4	-2.7	/
N#C/C(=C\c1cccnc1)C(=O)NC1CCCCC1	7	-18	2	0.64	32*
CCOc1ccc(CC(=O)NNC(=O)/C=C/C(=O)O)cc1	/	/	/	0.23	/
CCOC(=O)c1sc2ccccc2c1OC(=O)c1ccccc1OC	20	-26	10*	0.079	16
CCCCCCCCC/C(=N\O)c1ccccn1	74*	100*	-2	0.64	-28
Cc1nnc(SCC(=O)Nc2nccs2)s1	-8	-3	1	0.59	-4
Cc1ccc(-c2nnn(CC(=O)N(c3cnc4ccccc4c3)C(C(=O)NC3CCCC3)c3ccncc3)n2)o1 (configuration not stated)	-8	/	8.6*	1.6	/
COc1ccc(S(=O)(=O)Nc2cc(C)ccc2OC)cc1C	2	-76	1	0.26	1
CCOC(=O)C1C(=O)NC(SCC(=O)Nc2nccs2)=C(C#N)C1c1ccccc1OCC (configuration not stated)	28	-10	1	-1.7	27*
CCC1(c2ccc(Cl)cc2)NC(=S)N(c2ccccc2)N1 (configuration not stated)	31	-55	2	23*	-5
